# Data as given in ChEMBL document CHEMBL5032538, “Studies on the Importance of the 7α-, and 12α- hydroxyl groups of N-Aryl-3α,7α,12α-trihydroxy-5β-cholan-24-amides on their Antigermination Activity Against a Hypervirulent Strain of Clostridioides (Clostridium) difficile” (Bioorg Med Chem, 2021).
# Experiments:
# Format in all cases: functional
# Clostridioides difficile [1] = test: Inhibition of Taurocholate-induced spore germination in Clostridioides difficile R20291 assessed as remaining germination activity at 125 uM in the presence of glycine measured every minute for 2 hrs relative to control
# Summary of the method: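 Spores purified on a HistoDenz gradient, heat-activated at 68°C for 30 min, washed, then diluted to OD580 1.0 in 100 mM sodium phosphate pH 6.0 with 5 mg/ml sodium bicarbonate. Compound at 125 μM final, in triplicate, with 6 mM taurocholate and 12 mM glycine. OD580 read every minute for 2 h and normalized to time zero. Percent germination given with standard deviation.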
# Clostridioides difficile [2] = test: Inhibition of Taurocholate-induced spore germination in Clostridioides difficile R20291 in the presence of glycine measured every minute for 2 hrs
# Summary of the method: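 HistoDenz-purified spores were heat-activated at 68°C for 30 min and set to OD580 1.0 in 100 mM sodium phosphate pH 6.0 with 5 mg/ml bicarbonate. They were incubated with varied analog concentrations plus 6 mM taurocholate and 12 mM glycine. OD580 was read each minute for 2 h and normalized to t0. IC50 came from extent of germination plotted against log concentration.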
# Clostridioides difficile [3] = test: Inhibition of Taurocholate-induced spore germination in Clostridioides difficile UK1 at […] by spectrophotometric method
# Clostridioides difficile [4] = test: Inhibition of Taurocholate-induced spore germination in Clostridioides difficile 630 in presence of glycine measured every minute for 90 mins
Compound,Activity (Clostridioides difficile [1]) [%],other results
C[C@H](CCC(=O)Nc1cccc(F)c1)[C@H]1CC[C@H]2[C@@H]3CC[C@@H]4C[C@H](O)CC[C@]4(C)[C@H]3CC[C@]12C,100,
C[C@H](CCC(=O)Nc1ccccc1)[C@H]1CC[C@H]2[C@@H]3[C@H](O)C[C@@H]4C[C@H](O)CC[C@]4(C)[C@H]3CC[C@]12C,14,IC50 (Clostridioides difficile [2]): 4 µM
Cc1ccc(F)cc1NC(=O)CC[C@@H](C)[C@H]1CC[C@H]2[C@@H]3[C@H](O)C[C@@H]4C[C@H](O)CC[C@]4(C)[C@H]3CC[C@]12C,66,
COc1ccccc1NC(=O)CC[C@@H](C)[C@H]1CC[C@H]2[C@@H]3[C@H](O)C[C@@H]4C[C@H](O)CC[C@]4(C)[C@H]3CC[C@]12C,31,IC50 (Clostridioides difficile [2]): 6 µM
C[C@H](CCC(=O)Nc1ccccc1)[C@H]1CC[C@H]2[C@@H]3CC[C@@H]4C[C@H](O)CC[C@]4(C)[C@H]3CC[C@]12C,100,
C[C@H](CCC(=O)Nc1cccc(F)c1)[C@H]1CC[C@H]2[C@@H]3[C@@H](O)C[C@@H]4C[C@H](O)CC[C@]4(C)[C@H]3CC[C@]12C,100,
COc1ccccc1NC(=O)CC[C@@H](C)[C@H]1CC[C@H]2[C@@H]3CC[C@@H]4C[C@H](O)CC[C@]4(C)[C@H]3C[C@H](O)[C@]12C,0.4,IC50 (Clostridioides difficile [2]): 2.4 µM
C[C@H](CCC(=O)O)[C@H]1CC[C@H]2[C@@H]3CC[C@@H]4C[C@H](O)CC[C@]4(C)[C@H]3CC[C@]12C [LITHOCHOLIC ACID],,Ki (Clostridioides difficile [3]): 104 µM
Cc1ccc(F)cc1NC(=O)CC[C@@H](C)[C@H]1CC[C@H]2[C@@H]3[C@@H](O)C[C@@H]4C[C@H](O)CC[C@]4(C)[C@H]3CC[C@]12C,100,
COc1ccccc1NC(=O)CC[C@@H](C)[C@H]1CC[C@H]2[C@@H]3CC[C@@H]4C[C@H](O)CC[C@]4(C)[C@H]3CC[C@]12C,100,
C[C@H](CCC(=O)O)[C@H]1CC[C@H]2[C@@H]3[C@@H](O)C[C@@H]4C[C@H](O)CC[C@]4(C)[C@H]3CC[C@]12C [URSODIOL],,Ki (Clostridioides difficile [3]): 213 µM
C[C@H](CCC(=O)Nc1ccccc1)[C@H]1CC[C@H]2[C@@H]3[C@@H](O)C[C@@H]4C[C@H](O)CC[C@]4(C)[C@H]3CC[C@]12C,57,
Cc1ccc(F)cc1NC(=O)CC[C@@H](C)[C@H]1CC[C@H]2[C@@H]3CC[C@@H]4C[C@H](O)CC[C@]4(C)[C@H]3CC[C@]12C,100,
C[C@H](CCC(=O)Nc1cccc(F)c1)[C@H]1CC[C@H]2[C@@H]3[C@H](O)C[C@@H]4C[C@H](O)CC[C@]4(C)[C@H]3CC[C@]12C,100,
C[C@H](CCC(=O)O)[C@H]1CC[C@H]2[C@@H]3[C@H](O)C[C@@H]4C[C@H](O)CC[C@]4(C)[C@H]3CC[C@]12C [CHENODIOL],,Ki (Clostridioides difficile [3]): 378 µM
COc1ccccc1NC(=O)CC[C@@H](C)[C@H]1CC[C@H]2[C@@H]3[C@@H](O)C[C@@H]4C[C@H](O)CC[C@]4(C)[C@H]3CC[C@]12C,100,
C[C@H](CCC(=O)Nc1cccc(S(=O)(=O)O)c1)[C@H]1CC[C@H]2[C@@H]3[C@H](O)C[C@@H]4C[C@H](O)CC[C@]4(C)[C@H]3C[C@H](O)[C@]12C,,Ki (Clostridioides difficile [4]): 50 µM
C[C@H](CCC(=O)Nc1ccccc1)[C@H]1CC[C@H]2[C@@H]3CC[C@@H]4C[C@H](O)CC[C@]4(C)[C@H]3C[C@H](O)[C@]12C,3,IC50 (Clostridioides difficile [2]): 1.3 µM
Cc1ccc(F)cc1NC(=O)CC[C@@H](C)[C@H]1CC[C@H]2[C@@H]3CC[C@@H]4C[C@H](O)CC[C@]4(C)[C@H]3C[C@H](O)[C@]12C,65,
C[C@H](CCC(=O)Nc1cccc(F)c1)[C@H]1CC[C@H]2[C@@H]3CC[C@@H]4C[C@H](O)CC[C@]4(C)[C@H]3C[C@H](O)[C@]12C,59,
